Measurements reported in ChEMBL document CHEMBL3580633, “Benzoxaborole antimalarial agents. Part 4. Discovery of potent 6-(2-(alkoxycarbonyl)pyrazinyl-5-oxy)-1,3-dihydro-1-hydroxy-2,1-benzoxaboroles” (J Med Chem, 2015).

Columns and labels:
[1] = tested on: Plasmodium berghei; assay: Antiplasmodial activity against Plasmodium berghei infected in Swiss Webster mouse assessed as mouse survival at 1 mg/kg, po dosed once daily for 4 consecutive days beginning 1 hr after initial infection and measured on day 7 post infection by Giemsa staining method; format: functional
In short: (§1)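 Female Swiss Webster mice (about 20 g) infected ip with 6 × 10^6 P. berghei-infected erythrocytes. Oral gavage once daily for 4 days, starting 1 h after infection. Vehicle PEG300/propylene glycol/water (55/25/20 by weight). Giemsa-smear parasitemia counted daily from day 4. Mice euthanised above 50% parasitemia. Survival followed to day 21, 5 mice per dose, chloroquine 30 mg/kg as reference.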

[2] = tested on: Plasmodium berghei; assay: Antiplasmodial activity against Plasmodium berghei infected in Swiss Webster mouse assessed as mouse survival at 11 mg/kg, po dosed once daily for 4 consecutive days beginning 1 hr after initial infection and measured on day 5 post infection by Giemsa staining method; format: functional; in short: as §1
[3] = tested on: Plasmodium berghei; assay: Antiplasmodial activity against Plasmodium berghei infected in Swiss Webster mouse assessed as mouse survival at 33 mg/kg, po dosed once daily for 4 consecutive days beginning 1 hr after initial infection and measured on day 8 post infection by Giemsa staining method; format: functional
In short: (§2)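 Female Swiss Webster mice (about 20 g) were infected ip with 6 × 10^6 P. berghei-infected erythrocytes from a donor mouse. They were dosed by oral gavage once daily for 4 days, starting 1 h post-infection, in PEG 300/propylene glycol/water (55/25/20 by weight). Parasitemia was read daily on Giemsa smears from day 4, and mice were euthanized above 50% parasitemia. Percent survival was tracked to 21 days.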

[4] = tested on: Plasmodium berghei; assay: Antiplasmodial activity against Plasmodium berghei infected in Swiss Webster mouse assessed as mouse survival at 33 mg/kg, po dosed once daily for 4 consecutive days beginning 1 hr after initial infection and measured on day 5 post infection by Giemsa staining method; format: functional; in short: as §2
[5] = tested on: Plasmodium berghei; assay: Antiplasmodial activity against Plasmodium berghei infected in Swiss Webster mouse assessed as mouse survival at 3 mg/kg, po dosed once daily for 4 consecutive days beginning 1 hr after initial infection and measured on day 7 post infection by Giemsa staining method; format: functional; in short: as §1
[6] = tested on: Plasmodium falciparum; assay: Antimalarial activity against chloroquine-resistant Plasmodium falciparum W2 cultured in human erythrocytes assessed as inhibition of parasite growth incubated for 48 hrs by YOYO-1 staining based flow cytometry; format: functional, organism-based; conditions: W2, 48 h
[7] = tested on: Plasmodium berghei; assay: Antiplasmodial activity against Plasmodium berghei infected in Swiss Webster mouse assessed as mouse survival at 1 mg/kg, po dosed once daily for 4 consecutive days beginning 1 hr after initial infection and measured on day 9 post infection by Giemsa staining method; format: functional; in short: as §1
[8] = tested on: Plasmodium berghei; assay: Antiplasmodial activity against Plasmodium berghei infected in Swiss Webster mouse assessed as mouse survival at 11 mg/kg, po dosed once daily for 4 consecutive days beginning 1 hr after initial infection and measured on day 6 post infection by Giemsa staining method; format: functional; in short: as §1
[9] = tested on: Plasmodium berghei; assay: Antiplasmodial activity against Plasmodium berghei infected in Swiss Webster mouse assessed as mouse survival at 33 mg/kg, po dosed once daily for 4 consecutive days beginning 1 hr after initial infection and measured on day 6 post infection by Giemsa staining method; format: functional; in short: as §2
[10] = tested on: Plasmodium berghei; assay: Antiplasmodial activity against Plasmodium berghei infected in Swiss Webster mouse assessed as mouse survival at 33 mg/kg, po dosed once daily for 4 consecutive days beginning 1 hr after initial infection and measured on day 7 post infection by Giemsa staining method; format: functional; in short: as §2
[11] = tested on: Plasmodium berghei; assay: Antiplasmodial activity against Plasmodium berghei infected in Swiss Webster mouse assessed as mouse survival at 11 mg/kg, po dosed once daily for 4 consecutive days beginning 1 hr after initial infection and measured on day 4 post infection by Giemsa staining method; format: functional; in short: as §1
[12] = tested on: Plasmodium berghei; assay: Antiplasmodial activity against Plasmodium berghei infected in Swiss Webster mouse assessed as mouse survival at 1 mg/kg, po dosed once daily for 4 consecutive days beginning 1 hr after initial infection and measured on day 6 post infection by Giemsa staining method; format: functional; in short: as §1
[13] = tested on: Plasmodium berghei; assay: Antiplasmodial activity against Plasmodium berghei infected in Swiss Webster mouse assessed as mouse survival at 1 mg/kg, po dosed once daily for 4 consecutive days beginning 1 hr after initial infection and measured on day 5 post infection by Giemsa staining method; format: functional; in short: as §1
[14] = tested on: Plasmodium berghei; assay: Antiplasmodial activity against Plasmodium berghei infected in Swiss Webster mouse assessed as mouse survival at 100 mg/kg, po dosed once daily for 4 consecutive days beginning 1 hr after initial infection and measured on day 10 post infection by Giemsa staining method; format: functional; in short: as §1
[15] = tested on: Plasmodium berghei; assay: Antiplasmodial activity against Plasmodium berghei infected in Swiss Webster mouse assessed as mouse survival at 11 mg/kg, po dosed once daily for 4 consecutive days beginning 1 hr after initial infection and measured on day 9 post infection by Giemsa staining method; format: functional; in short: as §1
[16] = tested on: Plasmodium berghei; assay: Antiplasmodial activity against Plasmodium berghei infected in Swiss Webster mouse assessed as mouse survival at 100 mg/kg, po dosed once daily for 4 consecutive days beginning 1 hr after initial infection and measured on day 9 post infection by Giemsa staining method; format: functional; in short: as §1
[17] = tested on: Plasmodium berghei; assay: Antiplasmodial activity against Plasmodium berghei infected in Swiss Webster mouse assessed as mouse survival at 1 mg/kg, po dosed once daily for 4 consecutive days beginning 1 hr after initial infection and measured on day 8 post infection by Giemsa staining method; format: functional; in short: as §1
[18] = tested on: Plasmodium berghei; assay: Antiplasmodial activity against Plasmodium berghei infected in Swiss Webster mouse assessed as mouse survival at 100 mg/kg, po dosed once daily for 4 consecutive days beginning 1 hr after initial infection and measured on day 5 post infection by Giemsa staining method; format: functional; in short: as §1
[19] = tested on: Plasmodium berghei; assay: Antiplasmodial activity against Plasmodium berghei infected in Swiss Webster mouse assessed as mouse survival at 11 mg/kg, po dosed once daily for 4 consecutive days beginning 1 hr after initial infection and measured on day 7 post infection by Giemsa staining method; format: functional; in short: as §1
[20] = tested on: Plasmodium berghei; assay: Antiplasmodial activity against Plasmodium berghei infected in Swiss Webster mouse assessed as mouse survival at 100 mg/kg, po dosed once daily for 4 consecutive days beginning 1 hr after initial infection and measured on day 7 post infection by Giemsa staining method; format: functional; in short: as §1
[21] = tested on: Plasmodium berghei; assay: Antiplasmodial activity against Plasmodium berghei infected in Swiss Webster mouse assessed as […] dosed orally once daily for 4 consecutive days beginning 1 hr after initial infection and measured on day 4 after onset of treatment by Giemsa staining method; format: functional; conditions: po
In short: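 In the P. berghei model, female Swiss Webster mice were infected ip with 6 × 10^6 infected erythrocytes. They were gavaged once daily for 4 days from 1 h post-infection, in PEG 300/propylene glycol/water (55/25/20 by weight), with 5 mice per dose. Parasitemia was counted on Giemsa smears. ED90 is the dose reducing parasitemia 90% versus vehicle controls 4 days after therapy began, fitted by nonlinear regression.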

[22] = tested on: Plasmodium berghei; assay: Antiplasmodial activity against Plasmodium berghei infected in Swiss Webster mouse assessed as mouse survival at 11 mg/kg, po dosed once daily for 4 consecutive days beginning 1 hr after initial infection and measured on day 10 post infection by Giemsa staining method; format: functional; in short: as §1
[23] = tested on: Plasmodium berghei; assay: Antiplasmodial activity against Plasmodium berghei infected in Swiss Webster mouse assessed as mouse survival at 100 mg/kg, po dosed once daily for 4 consecutive days beginning 1 hr after initial infection and measured on day 4 post infection by Giemsa staining method; format: functional; in short: as §1
[24] = tested on: Plasmodium falciparum; assay: Antimalarial activity against chloroquine-sensitive Plasmodium falciparum 3D7 cultured in human erythrocytes incubated for 48 hrs by [3H]-hypoxanthine incorporation assay; format: functional, organism-based
In short: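 3D7 parasites in human erythrocytes, RPMI-1640 with 0.5% Albumax II, […], 37 °C, 5% O2/5% CO2. Asynchronous cultures (0.5% parasitemia, 2% hematocrit) given 3-fold serial dilutions for 24 h. [3H]hypoxanthine then added for a further 24 h, and incorporation counted by scintillation. Normalised to drug-free infected cells. IC50 from at least three independent experiments.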

Row | Compound | survival at 1 mg/kg [1] [%] | survival at 11 mg/kg [2] [%] | survival at 33 mg/kg [3] [%] | survival at 33 mg/kg [4] [%] | survival at 3 mg/kg [5] [%] | IC50 [6] [nM] | survival at 11 mg/kg [8] [%] | survival at 33 mg/kg [9] [%] | survival at 33 mg/kg [10] [%] | survival at 11 mg/kg [11] [%] | survival at 1 mg/kg [12] [%] | survival at 1 mg/kg [13] [%] | survival at 11 mg/kg [15] [%] | survival at 100 mg/kg [16] [%] | survival at 1 mg/kg [17] [%] | survival at 100 mg/kg [18] [%] | survival at 11 mg/kg [19] [%] | survival at 100 mg/kg [20] [%] | ED90 [21] [mg/kg] | survival at 100 mg/kg [23] [%] | other results
1 | O=C(O)c1cnc(Oc2ccc3c(c2)B(O)OC3)cn1 | 80 | 100 | 80 | 100 | 60 | 150 | 100 | 100 | 100 | 100 | 100 | 100 | 20 | 60 | 40 | 100 | 100 | 100 | 30.3 | 100 | survival at 1 mg/kg [7]: 0%; survival at 100 mg/kg [14]: 60%; survival at 11 mg/kg [22]: 20%
2 | O=C(O)c1ccc(Oc2ccc3c(c2)B(O)OC3)cn1 | 60 | 100 | 60 | 100 | 60 | 170 | 100 | 100 | 100 | 100 | 100 | 100 | 0 | 0 | 0 | 100 | 100 | 100 | 21.1 | 100 | IC50 [24]: 540 nM
3 | COC(=O)c1cnc(Oc2ccc3c(c2)B(O)OC3)cn1 | 100 | 100 | 100 | 100 | 100 | 1.4 | 100 | 100 | 100 | 100 | 100 | 100 | 80 | 100 | 40 | 100 | 100 | 100 | 7 | 100 | survival at 1 mg/kg [7]: 0%; survival at 100 mg/kg [14]: 100%; IC50 [24]: 1.9 nM; survival at 11 mg/kg [22]: 80%
4 | NC(=O)c1cnc(Oc2ccc3c(c2)B(O)OC3)cn1 | 60 | 100 | 100 | 100 | 80 | 210 | 100 | 100 | 100 | 100 | 100 | 100 | 60 | 60 | 40 | 100 | 100 | 100 | 38.7 | 100 | survival at 1 mg/kg [7]: 0%; survival at 100 mg/kg [14]: 0%; IC50 [24]: 350 nM; survival at 11 mg/kg [22]: 0%
